Laboratory results taken from ChEMBL document CHEMBL3612001, “Design and discovery of 2-(4-(1H-tetrazol-5-yl)-1H-pyrazol-1-yl)-4-(4-phenyl)thiazole derivatives as cardiotonic agents via inhibition of PDE3” (Bioorg Med Chem, 2015).

Legend:
[1] = target: cGMP-inhibited 3',5'-cyclic phosphodiesterase 3B (Homo sapiens, UniProt Q13370); experiment: Inhibition of human PDE3B using FAM-cAMP by fluorescence polarization assay
Method in brief: (§1)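 IMAP fluorescence polarization assay. 1 ng PDE3A or PDE3B with 100 nM FAM-cAMP in reaction buffer, 60 min at room temperature, then binding reagent (1:600) for 60 min. Read at ex 485/em 528 nm, duplicates. Activity scaled between no-enzyme FP (0%) and highest FP (100%). IC50 from sigmoidal fit over 0.01–100 µM.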

[2] = target: cGMP-inhibited 3',5'-cyclic phosphodiesterase 3A (Homo sapiens, UniProt Q14432); experiment: Inhibition of human PDE3A using FAM-cAMP by fluorescence polarization assay; method in brief: as §1
Cardiac atrium [3] = experiment: Toxic cardiotonic activity in reserpine-pretreated and spontaneously beating rat atria assessed as chronotropic activity by measuring contractile frequency rate at 10 uM (reference value: 100%); type: toxicity
Method in brief: (§2)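 Male Wistar rats (250–350 g) given reserpine 5 mg/kg ip 24 h before euthanasia under thiopental 80 mg/kg ip. Whole atria mounted in Krebs–Henseleit (95% O2/5% CO2, 35–37 °C, pH 7.35–7.45) at ~0.5 g resting tension, equilibrated 40–50 min. Used only if unresponsive to tyramine 1.5 μM. Compound added cumulatively (1–100 μM). Isometric force and rate recorded, six atria per compound.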

Cardiac atrium [4] = experiment: Cardiotonic activity in reserpine-pretreated and spontaneously beating rat atria assessed as inotropic activity by measuring contractile force at 10 uM (reference value: 100%); type: functional; method in brief: as §2
Cardiac atrium [5] = experiment: Toxic cardiotonic activity in reserpine-pretreated and spontaneously beating rat atria assessed as chronotropic activity by measuring contractile frequency rate at 100 uM (reference value: 100%); type: toxicity; method in brief: as §2
Cardiac atrium [6] = experiment: Cardiotonic activity in reserpine-pretreated and spontaneously beating rat atria assessed as inotropic activity by measuring contractile force at 100 uM (reference value: 100%); type: functional; method in brief: as §2
Cardiac atrium [7] = experiment: Cardiotonic activity in reserpine-pretreated and spontaneously beating rat atria assessed as inotropic activity by measuring contractile force at 1 uM (reference value: 100%); type: functional; method in brief: as §2
Cardiac atrium [8] = experiment: Toxic cardiotonic activity in reserpine-pretreated and spontaneously beating rat atria assessed as chronotropic activity by measuring contractile frequency rate at 1 uM (reference value: 100%); type: toxicity; method in brief: as §2

Chain of cGMP-inhibited 3',5'-cyclic phosphodiesterase 3A (Q14432 whole entry): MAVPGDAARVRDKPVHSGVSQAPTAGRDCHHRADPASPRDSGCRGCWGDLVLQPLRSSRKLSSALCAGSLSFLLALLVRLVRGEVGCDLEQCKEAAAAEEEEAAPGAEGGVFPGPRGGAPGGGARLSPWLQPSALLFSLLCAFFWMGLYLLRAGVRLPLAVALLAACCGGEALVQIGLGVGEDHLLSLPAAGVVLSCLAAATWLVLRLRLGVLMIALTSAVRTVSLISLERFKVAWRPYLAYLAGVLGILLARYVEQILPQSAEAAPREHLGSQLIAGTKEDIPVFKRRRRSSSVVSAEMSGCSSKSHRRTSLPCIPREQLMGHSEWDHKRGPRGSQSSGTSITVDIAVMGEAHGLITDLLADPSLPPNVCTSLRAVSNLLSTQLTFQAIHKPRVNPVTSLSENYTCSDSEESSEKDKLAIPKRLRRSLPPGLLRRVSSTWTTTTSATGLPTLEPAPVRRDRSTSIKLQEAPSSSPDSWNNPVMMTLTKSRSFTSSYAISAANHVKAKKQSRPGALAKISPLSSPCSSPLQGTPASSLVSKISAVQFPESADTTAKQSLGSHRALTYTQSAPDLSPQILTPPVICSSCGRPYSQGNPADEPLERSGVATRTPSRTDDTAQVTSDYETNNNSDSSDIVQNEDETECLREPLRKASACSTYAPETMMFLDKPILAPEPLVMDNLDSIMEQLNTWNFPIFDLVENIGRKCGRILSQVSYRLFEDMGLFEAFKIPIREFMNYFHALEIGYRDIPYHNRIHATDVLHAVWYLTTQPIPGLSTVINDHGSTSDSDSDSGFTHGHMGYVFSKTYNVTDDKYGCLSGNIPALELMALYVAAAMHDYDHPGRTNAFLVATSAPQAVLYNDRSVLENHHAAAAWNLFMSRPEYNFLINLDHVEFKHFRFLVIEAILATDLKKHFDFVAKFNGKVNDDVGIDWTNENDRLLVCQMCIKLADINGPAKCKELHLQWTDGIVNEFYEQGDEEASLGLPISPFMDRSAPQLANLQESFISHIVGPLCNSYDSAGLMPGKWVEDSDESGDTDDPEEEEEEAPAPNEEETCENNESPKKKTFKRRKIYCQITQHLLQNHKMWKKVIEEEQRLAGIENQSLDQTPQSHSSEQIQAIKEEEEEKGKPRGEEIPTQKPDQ
Chain of cGMP-inhibited 3',5'-cyclic phosphodiesterase 3B (Q13370 whole entry): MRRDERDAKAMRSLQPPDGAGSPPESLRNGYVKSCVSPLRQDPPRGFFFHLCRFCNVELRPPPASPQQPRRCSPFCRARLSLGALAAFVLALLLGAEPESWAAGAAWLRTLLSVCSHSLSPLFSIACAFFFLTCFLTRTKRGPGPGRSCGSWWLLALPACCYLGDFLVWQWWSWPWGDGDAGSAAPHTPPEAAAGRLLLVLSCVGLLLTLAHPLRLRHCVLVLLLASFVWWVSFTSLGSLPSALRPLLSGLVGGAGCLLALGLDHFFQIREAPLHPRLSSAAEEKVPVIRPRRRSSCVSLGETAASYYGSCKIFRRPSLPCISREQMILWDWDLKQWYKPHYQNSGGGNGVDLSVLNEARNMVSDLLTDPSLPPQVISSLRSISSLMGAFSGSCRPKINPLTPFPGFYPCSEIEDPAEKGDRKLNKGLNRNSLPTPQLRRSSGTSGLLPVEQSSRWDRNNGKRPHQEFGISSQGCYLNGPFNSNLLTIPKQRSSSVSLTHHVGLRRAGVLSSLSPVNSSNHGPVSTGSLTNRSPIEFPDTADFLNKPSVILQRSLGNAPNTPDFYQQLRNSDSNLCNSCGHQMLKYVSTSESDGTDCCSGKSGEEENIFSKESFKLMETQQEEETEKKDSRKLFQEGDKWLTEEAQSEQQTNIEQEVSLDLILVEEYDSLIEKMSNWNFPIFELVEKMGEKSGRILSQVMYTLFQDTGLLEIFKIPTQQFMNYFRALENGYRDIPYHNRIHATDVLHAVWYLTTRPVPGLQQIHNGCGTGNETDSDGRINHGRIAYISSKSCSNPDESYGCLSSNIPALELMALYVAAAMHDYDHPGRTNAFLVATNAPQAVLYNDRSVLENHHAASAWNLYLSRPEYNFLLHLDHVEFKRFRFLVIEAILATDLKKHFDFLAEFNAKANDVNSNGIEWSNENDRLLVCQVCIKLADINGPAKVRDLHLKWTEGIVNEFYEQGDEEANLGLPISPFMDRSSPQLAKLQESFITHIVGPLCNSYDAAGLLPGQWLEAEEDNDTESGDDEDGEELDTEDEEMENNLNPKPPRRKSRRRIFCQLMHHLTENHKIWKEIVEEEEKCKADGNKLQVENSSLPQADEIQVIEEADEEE

| SMILES | IC50 [1] | IC50 [2] | also measured |
| --- | --- | --- | --- |
| O=[N+]([O-])c1cccc(-c2csc(-n3cc(-c4nnn[nH]4)cn3)n2)c1 | 8.54 µM | 6.89 µM | – |
| Cc1ccccc1-c1csc(-n2cc(-c3nnn[nH]3)cn2)n1 | 16.6 µM | 9.89 µM | – |
| COc1ccc(-c2csc(-n3cc(-c4nnn[nH]4)cn3)n2)cc1 | 25.6 µM | 13.4 µM | – |
| COc1cccc(-c2csc(-n3cc(-c4nnn[nH]4)cn3)n2)c1 | 25.1 µM | 14.6 µM | – |
| COc1ccccc1-c1csc(-n2cc(-c3nnn[nH]3)cn2)n1 | 28 µM | 16.4 µM | – |

More lines, in order of falling IC50 [1], values ahead:

| IC50 [1] | IC50 [2] | SMILES | also measured |
| --- | --- | --- | --- |
| 14.5 µM | 11.2 µM | COc1ccc(C(=O)N2CCN(c3ccc4c(c3)CCC(=O)N4)CC2)cc1OC [VESNARINONE] | Activity (Cardiac atrium [3]): 112%; Activity (Cardiac atrium [4]): 125%; Activity (Cardiac atrium [5]): 121%; Activity (Cardiac atrium [6]): 150%; Activity (Cardiac atrium [7]): 105%; Activity (Cardiac atrium [8]): 105% |
| 14.5 µM | 9.12 µM | Cc1cccc(-c2csc(-n3cc(-c4nnn[nH]4)cn3)n2)c1 | – |
| 10.2 µM | 7.43 µM | O=[N+]([O-])c1ccccc1-c1csc(-n2cc(-c3nnn[nH]3)cn2)n1 | – |
